Test results reported in ChEMBL document CHEMBL1140759, “Synthesis, anti-Toxoplasma gondii and antimicrobial activities of benzaldehyde 4-phenyl-3-thiosemicarbazones and 2-[(phenylmethylene)hydrazono]-4-oxo-3-phenyl-5-thiazolidineacetic acids” (Bioorg Med Chem, 2008).
pIC50: −log10 of the molar value.

Columns and labels:
Micrococcus luteus = assay: Antimicrobial activity against Micrococcus luteus at 300 ug/disc; assay type: functional; conditions: read-out: IZ
How it was run: (§1)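 Disc diffusion on agar plates inoculated with a standardized microbial suspension, with paper discs carrying known compound amounts. DMSO-only discs served as negative controls, and chloramphenicol, rifampicin (bacteria) or nistatin (fungi) as references. The read-out is the mean inhibition zone diameter in mm. Each run was done three times and repeated if results differed.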

Mycolicibacterium phlei = assay: Antimicrobial activity against Mycobacterium phlei at 300 ug/disc; assay type: functional; conditions: read-out: IZ; how it was run: as §1
Toxoplasma gondii [1] = assay: Inhibition of intracellular parasite Toxoplasma gondii; assay type: functional, organism-based
How it was run: (§2)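 Infected Vero cultures were exposed to compound at 0.01–30 mM for 24 h, in triplicate per assay. IC50 for infected cells and intracellular parasites was derived by non-linear regression, using trypan blue exclusion.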

Candida [2] = assay: Antimicrobial activity against Candida sp. IMUR720 at 300 ug/disc; assay type: functional; conditions: read-out: IZ; how it was run: as §1
Candida albicans = assay: Antimicrobial activity against Candida albicans at 300 ug/disc; assay type: functional; conditions: read-out: IZ; how it was run: as §1
Saccharomyces cerevisiae = assay: Antimicrobial activity against Saccharomyces cerevisiae at 300 ug/disc; assay type: functional; conditions: read-out: IZ; how it was run: as §1
[3] = test system: Mycolicibacterium smegmatis; assay: Antimicrobial activity against Mycobacterium smegmatis at 300 ug/disc; assay type: functional; conditions: read-out: IZ; how it was run: as §1
Escherichia coli = assay: Antimicrobial activity against Escherichia coli at 300 ug/disc; assay type: functional; conditions: read-out: IZ; how it was run: as §1
Candida [4] = assay: Antimicrobial activity against Candida sp. IMUR4249 at 300 ug/disc; assay type: functional; conditions: read-out: IZ; how it was run: as §1
Toxoplasma gondii [5] = assay: Inhibition of Toxoplasma gondii infected in african green monkey Vero cells; assay type: functional, organism-based; how it was run: as §2
Staphylococcus aureus = assay: Antimicrobial activity against Staphylococcus aureus at 300 ug/disc; assay type: functional; conditions: read-out: IZ; how it was run: as §1
Toxoplasma gondii [6] = assay: Antiparasitic activity against Toxoplasma gondii infected african green monkey Vero cells at 0.1 mM assessed as infected cells; assay type: functional
How it was run: (§3)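 Vero cells were infected with RH-strain tachyzoites (5:1 parasite:cell) for 1 h, washed with PBS, and grown 24 h at 37 °C in medium 199 with 5% FCS. Compound was then added for 24 h. Cells were fixed with Bouin's, stained with Giemsa, and at least 400 cells were counted by light microscopy for the percentage infected. Hydroxyurea and sulfadiazine served as references.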

Bacillus subtilis = assay: Antimicrobial activity against Bacillus subtilis at 300 ug/disc; assay type: functional; conditions: read-out: IZ; how it was run: as §1
Toxoplasma gondii [7] = assay: Antiparasitic activity against Toxoplasma gondii infected african green monkey Vero cells at 5 mM assessed as infected cells; assay type: functional; how it was run: as §3
Candida [8] = assay: Antimicrobial activity against Candida sp. IMUR1224 at 300 ug/disc; assay type: functional; conditions: read-out: IZ; how it was run: as §1
Klebsiella pneumoniae = assay: Antimicrobial activity against Klebsiella pneumoniae at 300 ug/disc; assay type: functional; conditions: read-out: IZ; how it was run: as §1
[9] = test system: Mycobacterium tuberculosis; assay: Antimicrobial activity against Mycobacterium tuberculosis at 300 ug/disc; assay type: functional; conditions: read-out: IZ
How it was run: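 Agar disc diffusion: paper discs loaded with compound placed on agar plates seeded with a standardised microbial suspension. DMSO-only discs served as negative control. Chloramphenicol and rifampicin (bacteria) or nistatin (fungi) gave reference zones. Read-out was mean zone of inhibition diameter (mm). Each experiment was run three times and repeated if results differed.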

Toxoplasma gondii [10] = assay: Antiparasitic activity against Toxoplasma gondii infected african green monkey Vero cells at 8 mM assessed as infected cells; assay type: functional; how it was run: as §3
Toxoplasma gondii [11] = assay: Antiparasitic activity against Toxoplasma gondii infected african green monkey Vero cells at 2 mM assessed as infected cells; assay type: functional; how it was run: as §3
Vero = assay: Inhibition of uninfected african green monkey Vero cells; assay type: cell-based; conditions: Chlorocebus sabaeus
Enterococcus faecalis = assay: Antimicrobial activity against Streptococcus faecalis at 300 ug/disc; assay type: functional; conditions: read-out: IZ; how it was run: as §1
Toxoplasma gondii [12] = assay: Antiparasitic activity against Toxoplasma gondii infected african green monkey Vero cells at 20 mM assessed as infected cells; assay type: functional; how it was run: as §3

Row | SMILES | pIC50 (Toxoplasma gondii [1]) | pIC50 (Toxoplasma gondii [5]) | Activity (Toxoplasma gondii [6]) [%] | Activity (Toxoplasma gondii [7]) [%] | Activity (Toxoplasma gondii [10]) [%] | Activity (Toxoplasma gondii [11]) [%] | pIC50 (Vero) | Activity (Toxoplasma gondii [12]) [%] | other results
1 | O=C(O)CC1S/C(=N\N=C\c2cccc(Cl)c2)N(c2ccccc2)C1=O (stereo not given) | 2.70 | 2.52 | 53.74 | 33.5 | 0 | 34.8 | 2.00 | 0 | zone of inhibition at 300 µg/disc (Micrococcus luteus): 16 mm; zone of inhibition at 300 µg/disc (Mycolicibacterium phlei): < 7 mm; zone of inhibition at 300 µg/disc (Candida [2]): < 7 mm; zone of inhibition at 300 µg/disc (Candida albicans): < 7 mm; zone of inhibition at 300 µg/disc (Saccharomyces cerevisiae): < 7 mm; zone of inhibition at 300 µg/disc [3]: < 7 mm; zone of inhibition at 300 µg/disc (Escherichia coli): < 7 mm; zone of inhibition at 300 µg/disc (Candida [4]): 11 mm; zone of inhibition at 300 µg/disc (Staphylococcus aureus): < 7 mm; zone of inhibition at 300 µg/disc (Bacillus subtilis): < 7 mm; zone of inhibition at 300 µg/disc (Candida [8]): < 7 mm; zone of inhibition at 300 µg/disc (Klebsiella pneumoniae): < 7 mm; zone of inhibition at 300 µg/disc [9]: < 7 mm; zone of inhibition at 300 µg/disc (Enterococcus faecalis): 12 mm
2 | Cc1ccc(/C=N/N=C2\SC(CC(=O)O)C(=O)N2c2ccccc2)cc1 (stereo not given) | 4.30 | 4.00 | 39.2 | 0 | 0 | 1.23 | 3.00 | 0 | zone of inhibition at 300 µg/disc (Micrococcus luteus): 16 mm; zone of inhibition at 300 µg/disc (Mycolicibacterium phlei): < 7 mm; zone of inhibition at 300 µg/disc [3]: < 7 mm; zone of inhibition at 300 µg/disc (Escherichia coli): < 7 mm; zone of inhibition at 300 µg/disc (Staphylococcus aureus): < 7 mm; zone of inhibition at 300 µg/disc (Bacillus subtilis): < 7 mm; zone of inhibition at 300 µg/disc (Klebsiella pneumoniae): < 7 mm; zone of inhibition at 300 µg/disc [9]: < 7 mm; zone of inhibition at 300 µg/disc (Enterococcus faecalis): 12 mm
3 | COc1ccc(/C=N/NC(=S)Nc2ccccc2)c(OC)c1 | 2.70 | 2.70 | 73 | 9.2 | 3.6 | 41.44 | 2.30 | 1.49 | –
4 | Cc1ccc(/C=N/NC(=S)Nc2ccccc2)cc1 | 2.52 | 2.40 | 51.08 | 27.84 | 2.96 | 36.78 | 2.10 | 0 | –
5 | S=C(N/N=C/c1ccc(Cl)c(Cl)c1)Nc1ccccc1 | 2.70 | 2.30 | 49.18 | 21.96 | 4.54 | 38.02 | 2.22 | 0 | –
6 | COc1cc(/C=N/NC(=S)Nc2ccccc2)ccc1O | 4.00 | 3.00 | 80.05 | 19.3 | 2.6 | 19.7 | 2.22 | 0 | –
7 | CC(C)(C)c1cc(/C=N/NC(=S)Nc2ccccc2)cc(C(C)(C)C)c1O | 2.40 | 2.30 | 63.44 | 30.51 | 6.42 | 64.07 | 2.00 | 0 | –
8 | COc1cc(/C=N/N=C2\SC(CC(=O)O)C(=O)N2c2ccccc2)ccc1O (stereo not given) | 3.00 | 2.52 | 46.02 | 3.5 | 0 | 41.96 | 4.00 | 0 | zone of inhibition at 300 µg/disc (Micrococcus luteus): < 7 mm; zone of inhibition at 300 µg/disc (Mycolicibacterium phlei): < 7 mm; zone of inhibition at 300 µg/disc (Candida [2]): < 7 mm; zone of inhibition at 300 µg/disc (Candida albicans): < 7 mm; zone of inhibition at 300 µg/disc (Saccharomyces cerevisiae): < 7 mm; zone of inhibition at 300 µg/disc [3]: < 7 mm; zone of inhibition at 300 µg/disc (Escherichia coli): < 7 mm; zone of inhibition at 300 µg/disc (Staphylococcus aureus): < 7 mm; zone of inhibition at 300 µg/disc (Bacillus subtilis): < 7 mm; zone of inhibition at 300 µg/disc (Candida [8]): < 7 mm; zone of inhibition at 300 µg/disc (Klebsiella pneumoniae): < 7 mm; zone of inhibition at 300 µg/disc [9]: < 7 mm; zone of inhibition at 300 µg/disc (Enterococcus faecalis): < 7 mm
9 | COc1cc(/C=N/NC(=S)Nc2ccccc2)cc(OC)c1OC | 2.70 | 2.52 | 76.37 | 24.32 | 23.17 | 72.04 | 2.00 | 0 | –
10 | CN(C)c1ccc(/C=N/NC(=S)Nc2ccccc2)cc1 | 3.00 | 2.70 | 76.14 | 18.14 | 13.46 | 35.81 | 2.22 | 0 | –
11 | COc1ccc(/C=N/N=C2\SC(CC(=O)O)C(=O)N2c2ccccc2)cc1 (stereo not given) | – | 3.30 | 27.32 | 5.9 | 0 | 4.51 | 2.22 | 0 | zone of inhibition at 300 µg/disc (Micrococcus luteus): 16 mm; zone of inhibition at 300 µg/disc (Mycolicibacterium phlei): < 7 mm; zone of inhibition at 300 µg/disc (Candida [2]): < 7 mm; zone of inhibition at 300 µg/disc (Candida albicans): 15 mm; zone of inhibition at 300 µg/disc (Saccharomyces cerevisiae): < 7 mm; zone of inhibition at 300 µg/disc [3]: < 7 mm; zone of inhibition at 300 µg/disc (Escherichia coli): < 7 mm; zone of inhibition at 300 µg/disc (Candida [4]): 16 mm; zone of inhibition at 300 µg/disc (Staphylococcus aureus): < 7 mm; zone of inhibition at 300 µg/disc (Bacillus subtilis): 11 mm; zone of inhibition at 300 µg/disc (Candida [8]): < 7 mm; zone of inhibition at 300 µg/disc (Klebsiella pneumoniae): < 7 mm; zone of inhibition at 300 µg/disc [9]: < 7 mm; zone of inhibition at 300 µg/disc (Enterococcus faecalis): < 7 mm
12 | Nc1ccc(S(=O)(=O)Nc2ncccn2)cc1 [SULFADIAZINE] | 2.52 | 2.52 | 53.84 | 29.55 | 6.84 | 48.71 | 2.10 | 0 | –
13 | Fc1ccc(/C=N/NC(=S)Nc2ccccc2)cc1 | 3.00 | 2.70 | 46.59 | 28 | 19.83 | 35.2 | 2.00 | 0 | –
14 | COc1ccc(/C=N/NC(=S)Nc2ccccc2)cc1 | 3.00 | 2.70 | 50.43 | 19 | 12.36 | 29.39 | 2.22 | 0 | –
15 | S=C(N/N=C/c1ccccc1)Nc1ccccc1 | 2.40 | 2.30 | 82.5 | 31.83 | 13.52 | 77.82 | 2.30 | 0 | –
16 | S=C(N/N=C/c1ccc(Cl)cc1)Nc1ccccc1 | 2.82 | 2.15 | 70.01 | 38.7 | 21.05 | 34.8 | 2.00 | 0 | –
17 | S=C(N/N=C/c1cccc(Cl)c1)Nc1ccccc1 | 2.52 | 2.15 | 44.52 | 52.06 | 24.49 | 60.69 | 2.00 | 0 | –
18 | Cc1cccc(/C=N/NC(=S)Nc2ccccc2)c1 | 2.70 | 2.30 | 66.23 | 26.86 | 22.72 | 39.82 | 2.30 | 0 | –
19 | COc1cccc(/C=N/NC(=S)Nc2ccccc2)c1 | 3.00 | 2.70 | 53.6 | 9.7 | 5.9 | 34.82 | 2.30 | 0 | –
20 | Fc1ccccc1/C=N/NC(=S)Nc1ccccc1 | 3.00 | 2.82 | 91.5 | 14.32 | 29.29 | 28.13 | 2.40 | 0 | –
21 | S=C(N/N=C/c1ccc(Cl)cc1Cl)Nc1ccccc1 | 3.00 | 2.70 | 49.33 | 31.32 | 12.08 | 33.28 | 2.22 | 0 | –
22 | NC(=O)NO [HYDROXYUREA] | 4.00 | 3.30 | 58.23 | 10.4 | 7.37 | 22.78 | 3.00 | 0 | –
